Measured values taken from ChEMBL document CHEMBL4028872, “Structure-Activity Relationship, Pharmacological Characterization, and Molecular Modeling of Noncompetitive Inhibitors of the Betaine/γ-Aminobutyric Acid Transporter 1 (BGT1)” (J Med Chem, 2017).
Values belong to the molecule of their own block, whether it stands above or below them. Activity calls are given as the source filed them. The rule behind the calls is not given here.

Key:
[1] = target: T1, Sodium- and chloride-dependent GABA transporter 2 (Homo sapiens, UniProt Q9NSD5); assay: Inhibition of human GAT2 expresses in tsA201 cells assessed as reduction in [3H]GABA uptake after 3 mins by scintillation counting method; assay type: cell-based
T1 sequence (Q9NSD5 whole entry): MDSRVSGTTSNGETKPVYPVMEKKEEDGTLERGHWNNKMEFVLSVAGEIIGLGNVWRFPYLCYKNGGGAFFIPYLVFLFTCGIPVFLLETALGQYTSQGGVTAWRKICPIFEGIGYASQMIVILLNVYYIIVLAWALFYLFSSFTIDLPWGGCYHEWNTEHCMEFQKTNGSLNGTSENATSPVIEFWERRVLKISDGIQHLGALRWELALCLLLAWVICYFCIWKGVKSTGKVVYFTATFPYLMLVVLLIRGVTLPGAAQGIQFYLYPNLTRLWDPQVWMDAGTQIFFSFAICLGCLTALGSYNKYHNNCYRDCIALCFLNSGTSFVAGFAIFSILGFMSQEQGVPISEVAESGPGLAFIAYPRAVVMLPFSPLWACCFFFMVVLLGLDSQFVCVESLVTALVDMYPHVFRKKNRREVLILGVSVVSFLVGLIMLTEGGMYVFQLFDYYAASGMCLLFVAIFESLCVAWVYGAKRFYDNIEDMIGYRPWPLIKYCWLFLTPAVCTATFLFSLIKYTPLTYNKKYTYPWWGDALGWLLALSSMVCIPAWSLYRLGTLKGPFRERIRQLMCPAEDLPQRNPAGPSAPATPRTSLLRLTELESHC
Method in brief: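 Wild-type human GAT transiently expressed in tsA201 cells via pcDNA5/FRT and PolyFect. Uptake of 30 nM [3H]GABA was run for 3 min at 37 °C in HBSS/20 mM HEPES with 1 mM CaCl2 and 1 mM MgCl2, pH 7.4, across a range of test concentrations. Ice-cold washes were followed by scintillation counting. IC50 was obtained by sigmoidal variable-slope fitting, reported as mean pIC50 ± S.E.M.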

[2] = target: Sodium- and chloride-dependent betaine transporter (Homo sapiens, UniProt P48065, F295Y); assay: Inhibition of human BGT1 F295Y mutant expressed in tsA201 cells assessed as reduction in [3H]GABA uptake after 3 mins by scintillation counting method; assay type: cell-based
Sodium- and chloride-dependent betaine transporter (Homo sapiens, UniProt P48065, F295Y), sequence (P48065 whole entry F295Y): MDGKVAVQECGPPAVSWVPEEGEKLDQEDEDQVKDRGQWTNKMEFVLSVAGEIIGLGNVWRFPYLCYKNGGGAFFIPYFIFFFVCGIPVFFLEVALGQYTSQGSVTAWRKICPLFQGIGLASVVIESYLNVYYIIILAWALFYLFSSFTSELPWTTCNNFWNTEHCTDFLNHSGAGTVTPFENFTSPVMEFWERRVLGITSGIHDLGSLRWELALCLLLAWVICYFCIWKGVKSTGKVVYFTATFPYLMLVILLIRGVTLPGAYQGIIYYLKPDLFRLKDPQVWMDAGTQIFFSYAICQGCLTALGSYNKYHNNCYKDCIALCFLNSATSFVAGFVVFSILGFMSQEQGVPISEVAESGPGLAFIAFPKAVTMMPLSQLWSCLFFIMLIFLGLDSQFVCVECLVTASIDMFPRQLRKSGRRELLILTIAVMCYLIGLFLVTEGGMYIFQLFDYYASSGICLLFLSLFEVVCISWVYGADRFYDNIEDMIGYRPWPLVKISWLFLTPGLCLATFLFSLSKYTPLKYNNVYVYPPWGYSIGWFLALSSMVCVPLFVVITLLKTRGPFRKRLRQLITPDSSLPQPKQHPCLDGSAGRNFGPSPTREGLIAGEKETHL
Method in brief: (§1)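 Site-directed mutant transporters transiently transfected (PolyFect) into tsA201 cells, plated and used about 24 h later. Cells were washed with HBSS containing 20 mM HEPES, 1 mM CaCl2 and 1 mM MgCl2, pH 7.4. IC50 was taken from variable-slope sigmoidal fits. Triplicates, at least three independent experiments.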

[3] = target: Sodium- and chloride-dependent betaine transporter (Homo sapiens, UniProt P48065, K317R); assay: Inhibition of human BGT1 K317R mutant expressed in tsA201 cells assessed as reduction in [3H]GABA uptake after 3 mins by scintillation counting method; assay type: cell-based; method in brief: as §1
Sodium- and chloride-dependent betaine transporter (Homo sapiens, UniProt P48065, K317R), sequence (P48065 whole entry K317R): as the sequence (P48065 whole entry F295Y) above, with Y295F, K317R counted along it

[4] = target: Sodium- and chloride-dependent betaine transporter (Homo sapiens, UniProt P48065, A321M); assay: Inhibition of human BGT1 A321M mutant expressed in tsA201 cells assessed as reduction in [3H]GABA uptake after 3 mins by scintillation counting method; assay type: cell-based; method in brief: as §1
Sodium- and chloride-dependent betaine transporter (Homo sapiens, UniProt P48065, A321M), sequence (P48065 whole entry A321M): as the sequence (P48065 whole entry F295Y) above, with Y295F, A321M counted along it

[5] = target: Sodium- and chloride-dependent betaine transporter (Homo sapiens, UniProt P48065, A328G); assay: Inhibition of human BGT1 A328G mutant expressed in tsA201 cells assessed as reduction in [3H]GABA uptake after 3 mins by scintillation counting method; assay type: cell-based; method in brief: as §1
Sodium- and chloride-dependent betaine transporter (Homo sapiens, UniProt P48065, A328G), sequence (P48065 whole entry A328G): as the sequence (P48065 whole entry F295Y) above, with Y295F, A328G counted along it

[6] = target: Sodium- and chloride-dependent betaine transporter (Homo sapiens, UniProt P48065, V336A); assay: Inhibition of human BGT1 V336A mutant expressed in tsA201 cells assessed as reduction in [3H]GABA uptake after 3 mins by scintillation counting method; assay type: cell-based; method in brief: as §1
Sodium- and chloride-dependent betaine transporter (Homo sapiens, UniProt P48065, V336A), sequence (P48065 whole entry V336A): as the sequence (P48065 whole entry F295Y) above, with Y295F, V336A counted along it

[7] = target: Sodium- and chloride-dependent betaine transporter (Homo sapiens, UniProt P48065, V337I); assay: Inhibition of human BGT1 V337I mutant expressed in tsA201 cells assessed as reduction in [3H]GABA uptake after 3 mins by scintillation counting method; assay type: cell-based; method in brief: as §1
Sodium- and chloride-dependent betaine transporter (Homo sapiens, UniProt P48065, V337I), sequence (P48065 whole entry V337I): as the sequence (P48065 whole entry F295Y) above, with Y295F, V337I counted along it

[8] = target: Sodium- and chloride-dependent betaine transporter (Homo sapiens, UniProt P48065, S353A); assay: Inhibition of human BGT1 S353A mutant expressed in tsA201 cells assessed as reduction in [3H]GABA uptake after 3 mins by scintillation counting method; assay type: cell-based; method in brief: as §1
Sodium- and chloride-dependent betaine transporter (Homo sapiens, UniProt P48065, S353A), sequence (P48065 whole entry S353A): as the sequence (P48065 whole entry F295Y) above, with Y295F, S353A counted along it

[9] = target: Sodium- and chloride-dependent betaine transporter (Homo sapiens, UniProt P48065, F367Y); assay: Inhibition of human BGT1 F367Y mutant expressed in tsA201 cells assessed as reduction in [3H]GABA uptake after 3 mins by scintillation counting method; assay type: cell-based; method in brief: as §1
Sodium- and chloride-dependent betaine transporter (Homo sapiens, UniProt P48065, F367Y), sequence (P48065 whole entry F367Y): as the sequence (P48065 whole entry F295Y) above, with Y295F, F367Y counted along it

[10] = target: Sodium- and chloride-dependent betaine transporter (Homo sapiens, UniProt P48065, Q378P); assay: Inhibition of human BGT1 Q378P mutant expressed in tsA201 cells assessed as reduction in [3H]GABA uptake after 3 mins by scintillation counting method; assay type: cell-based; method in brief: as §1
Sodium- and chloride-dependent betaine transporter (Homo sapiens, UniProt P48065, Q378P), sequence (P48065 whole entry Q378P): as the sequence (P48065 whole entry F295Y) above, with Y295F, Q378P counted along it

[11] = target: Sodium- and chloride-dependent betaine transporter (Homo sapiens, UniProt P48065, S381A); assay: Inhibition of human BGT1 S381A mutant expressed in tsA201 cells assessed as reduction in [3H]GABA uptake after 3 mins by scintillation counting method; assay type: cell-based; method in brief: as §1
Sodium- and chloride-dependent betaine transporter (Homo sapiens, UniProt P48065, S381A), sequence (P48065 whole entry S381A): as the sequence (P48065 whole entry F295Y) above, with Y295F, S381A counted along it

[12] = target: Sodium- and chloride-dependent betaine transporter (Homo sapiens, UniProt P48065, C382T); assay: Inhibition of human BGT1 C382T mutant expressed in tsA201 cells assessed as reduction in [3H]GABA uptake after 3 mins by scintillation counting method; assay type: cell-based; method in brief: as §1
Sodium- and chloride-dependent betaine transporter (Homo sapiens, UniProt P48065, C382T), sequence (P48065 whole entry C382T): as the sequence (P48065 whole entry F295Y) above, with Y295F, C382T counted along it

[13] = target: Sodium- and chloride-dependent betaine transporter (Homo sapiens, UniProt P48065, I386M); assay: Inhibition of human BGT1 I386M mutant expressed in tsA201 cells assessed as reduction in [3H]GABA uptake after 3 mins by scintillation counting method; assay type: cell-based; method in brief: as §1
Sodium- and chloride-dependent betaine transporter (Homo sapiens, UniProt P48065, I386M), sequence (P48065 whole entry I386M): as the sequence (P48065 whole entry F295Y) above, with Y295F, I386M counted along it

[14] = target: Sodium- and chloride-dependent betaine transporter (Homo sapiens, UniProt P48065, Y453A); assay: Inhibition of human BGT1 Y453A mutant expressed in tsA201 cells assessed as reduction in [3H]GABA uptake after 3 mins by scintillation counting method; assay type: cell-based
Sodium- and chloride-dependent betaine transporter (Homo sapiens, UniProt P48065, Y453A), sequence (P48065 whole entry Y453A): as the sequence (P48065 whole entry F295Y) above, with Y295F, Y453A counted along it
Method in brief: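 tsA201 cells transiently transfected with wild-type or mutant human BGT1 (PolyFect) were plated about 24 h before assay. Three ice-cold washes followed, then scintillation counting.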

[15] = target: T2, Sodium- and chloride-dependent betaine transporter (Homo sapiens, UniProt P48065); assay: Inhibition of human BGT1/human GAT3 chimera C expresses in tsA201 cells assessed as reduction in [3H]GABA uptake after 3 mins by scintillation counting method; assay type: cell-based
T2 sequence (P48065 whole entry, looked up): as the sequence (P48065 whole entry F295Y) above, with Y295F counted along it
Method in brief: (§2)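 BGT1/GAT3 chimeric constructs transiently expressed in tsA201 cells. After about 24 h, cells were washed in HEPES-buffered HBSS (1 mM CaCl2, 1 mM MgCl2, pH 7.4). IC50 came from variable-slope sigmoidal regression. Triplicates, at least two independent experiments.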

[16] = target: T2, Sodium- and chloride-dependent betaine transporter; assay: Inhibition of human BGT1/human GAT3 chimera D expresses in tsA201 cells assessed as reduction in [3H]GABA uptake after 3 mins by scintillation counting method; assay type: cell-based; method in brief: as §2
[17] = organism: Homo sapiens; assay: Binding affinity to sigma receptor (unknown origin)

IC50 [1]: > 100 µM | IC50 ([2]; read-out: IC50): 5 µM | IC50 ([2]; read-out: pIC50 (converted)): 4.07 µM | IC50 [3]: 13 µM | IC50 [4]: 5 µM | IC50 [5]: 7 µM | IC50 ([6]; read-out: IC50): 2 µM | IC50 ([6]; read-out: pIC50 (converted)): 1.66 µM | IC50 ([7]; read-out: IC50): 6 µM | IC50 ([7]; read-out: pIC50 (converted)): 4.9 µM | IC50 [8]: 17 µM | IC50 ([9]; read-out: IC50): 5 µM | IC50 ([9]; read-out: pIC50 (converted)): 6.03 µM | IC50 [10]: 14 µM | IC50 [11]: 13 µM | IC50 [12]: 15 µM | IC50 [13]: 7 µM | IC50 [14]: 19 µM | IC50 [15]: 58 µM | pIC50 [15]: 4.6 | IC50 [16]: 2 µM | pIC50 [16]: 5.79
SMILES: O=C(NC1CCN(Cc2ccccc2)CC1)c1ccc(Cl)cc1Cl

SMILES: O=C(NC1CCN(Cc2ccccc2)CC1)c1ccc(Cl)nc1Cl
IC50 ([1]; read-out: IC50): 479 µM | Activity [17]: Active | IC50 [14]: 23 µM
